According to ChEMBL document CHEMBL3232816, “Substituted E-3-(3-indolylmethylene)1,3-dihydroindol-2-ones with antiproliferative activity. Study of the effects on HL-60 leukemia cells” (2014):
Calls of active or inactive are those of the source. The rule behind the calls is not given here.

Tests used:
[1] = Cytotoxicity against human NSCLC cells after 48 hrs; format: functional
In short: (§1)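 NCI 60-line panel. Compounds were dissolved in DMSO and tested at five 10-fold dilutions, the highest 10^-4 M (10^-3 M where footnoted), over 48 h of incubation. The readouts were GI50, TGI and LC50 in μM, with the panel mean also given. Only compounds passing a 10^-5 M single-dose prescreen were tested; some were repeated and averaged over two experiments.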

HL-60 [2] = test: Induction of apoptosis in human HL60 cells assessed as increase in intracellular free Mg2+ level at 1 uM after 24 hrs by Mag-Fura2 probe-based fluorometric analysis; format: functional, cell-based
In short: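 They were loaded with 5 μM Mag-Fura2 for 60 min at 37 °C in the dark, washed, and held 45 min at room temperature. Emission at 510 nm was read with excitation at 335/370 nm. Rmin came from 5 mM EDTA/EGTA then 0.1% Triton X-100, Rmax from MgSO4. Free Mg2+ was calculated with Kd 2.1 mM, in triplicate.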

[3] = Cytotoxicity against human CNS cancer cells after 48 hrs; format: functional; conditions: Cancer cell lines; in short: as §1
HL-60 [4] = test: Effect on autophagy in human HL60 cells by acridine orange staining; format: functional, cell-based
HL-60 [5] = test: Cell cycle arrest in human HL60 cells assessed as accumulation at S phase at 1 uM after 24 hrs by propidium iodide staining-based flow cytometric analysis (reference value: 56.9%); format: functional
HL-60 [6] = test: Cell cycle arrest in human HL60 cells assessed as accumulation at G2-M phase at 1 uM after 24 hrs by propidium iodide staining-based flow cytometric analysis (reference value: 10.7%); format: functional
[7] = Cytotoxicity against human ovarian cancer cells after 48 hrs; format: functional; conditions: Cancer cell lines; in short: as §1
[8] = Cytotoxicity against human leukemia cells after 48 hrs; format: functional; conditions: Leukemia cell; in short: as §1
HL-60 [9] = test: Induction of apoptosis in human HL60 cells assessed as increase in intracellular free Ca2+ level at 1 uM after 24 hrs by INDO-1/AM probe-based fluorometric analysis; format: functional, cell-based
In short: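 They were stained with 5 μM INDO-1/AM, excited at 346 nm, and emission read at 405/485 nm. Rmin came from 5 mM EDTA/EGTA plus 5 μM digitonin, Rmax from 10 mM CaCl2. Free Ca2+ was calculated with Kd […]. Means ± s.e.m., n=3.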

HL-60 [10] = test: Cytotoxicity against human HL60 cells assessed as growth inhibition at 1 uM measured up to 48 hrs; format: functional, cell-based
In short: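 HL-60 cells, RPMI 1640 with 10% fetal calf serum and 2 mM glutamine, 37 °C, 5% CO2. Cells received 1 μM compound diluted from a 10 mmol/L DMSO stock; controls got equal DMSO. Viable cells were counted daily to follow total cell number. Means ± s.e.m. of three determinations.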

[11] = Cytotoxicity against human melanoma cells after 48 hrs; format: functional; conditions: Melanoma cell; in short: as §1
HL-60 [12] = test: Induction of apoptosis in human HL60 cells assessed as increase in caspase proteolytic activity using DEVD as substrate at 1 uM after 24 hrs by fluorometric analysis; format: functional, cell-based
In short: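 After 24 h exposure of HL-60 cells to 1 μM compound or DMSO vehicle, DEVD-hydrolysing caspase (DEVDase) activity was measured fluorometrically in cell extracts. Means ± s.e.m. of three determinations.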

HL-60 [13] = test: Effect on autophagy in human HL60 cells by LC3 protein processing assay; format: functional, cell-based
HL-60 [14] = test: Induction of apoptosis in human HL60 cells assessed as early apoptotic cells at 1 uM after 24 hrs by annexin V-FLUOS staining-based flow cytometric analysis (reference value: 4%); format: functional
[15] = Cytotoxicity against human renal cancer cells after 48 hrs; format: functional; conditions: Cancer cell lines; in short: as §1
[16] = Cytotoxicity against human breast cancer cells after 48 hrs; format: functional; conditions: Cancer cell lines; in short: as §1
HL-60 [17] = test: Cell cycle arrest in human HL60 cells assessed as accumulation at G0-G1 phase at 1 uM after 24 hrs by propidium iodide staining-based flow cytometric analysis (reference value: 32.4%); format: functional
[18] = Cytotoxicity against human prostate cancer cells after 48 hrs; format: functional; conditions: Cancer cell lines; in short: as §1
HL-60 [19] = test: Induction of apoptosis in human HL60 cells assessed as increase in oxidative stress at 1 uM after 24 hrs by DCFDA staining; format: functional, cell-based
In short: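 Intracellular peroxides in HL-60 cells treated 24 h with 1 μM compound or DMSO. Cells were loaded with 5 μM DCF-DA for 30 min at 37 °C, then DCF fluorescence was acquired by flow cytometry with logarithmic amplification. Means ± s.e.m., n=3.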

[20] = Cytotoxicity against human colon cancer cells after 48 hrs; format: functional; conditions: Cancer cell lines; in short: as §1
[21] = read-out: LC50 (the source's name)

COc1ccc(CCn2c(Cl)c(/C=C3/C(=O)Nc4ccccc43)c3ccccc32)cc1
GI50 [1]: 0.43 µM
LC50 [1]: 74.1 µM
TGI [1]: 15.1 µM
Activity (HL-60 [2]): Active
GI50 [3]: 0.34 µM
TGI [3]: 8.32 µM
CC50 [3, 21]: 58.9 µM
Activity (HL-60 [4]): Active
Activity (HL-60 [5]): 14%
Activity (HL-60 [6]): 69.3%
GI50 [7]: 0.34 µM
LC50 [7]: 69.2 µM
TGI [7]: 13.5 µM
GI50 [8]: 0.35 µM
TGI [8]: 15.5 µM
Activity (HL-60 [9]): Active
growth inhibition (GI) (HL-60 [10]): Active
GI50 [11]: 0.46 µM
LC50 [11]: 63.1 µM
TGI [11]: 9.12 µM
Activity (HL-60 [12]): Active
Activity (HL-60 [13]): Active
Activity (HL-60 [14]): 50%
GI50 [15]: 0.48 µM
LC50 [15]: 72.4 µM
TGI [15]: 18.6 µM
GI50 [16]: 0.32 µM
TGI [16]: 6.31 µM
Activity (HL-60 [17]): 16.7%
GI50 [18]: 0.35 µM
TGI [18]: 19.5 µM
CC50 [18, 21]: 55 µM
Activity (HL-60 [19]): Active
GI50 [20]: 0.28 µM
TGI [20]: 1.82 µM
CC50 [20, 21]: 52.5 µM
